The source of these data is ChEMBL document CHEMBL1140444, “Synthesis and structure-activity relationships of novel anti-hepatitis C agents: N3,5'-cyclo-4-(beta-D-ribofuranosyl)-vic-triazolo[4,5-b]pyridin-5-one derivatives” (2005).

The structures appear in SMILES notation.

The subject of one test is Hepatitis C virus. The test can be described thus: Effective concentration against HCV RNA replication in a subgenomic replicon Huh7 cell line. Format: functional, Hepacivirus hominis. As to conditions: Huh-7. The essentials:
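HCV replicon Clone A cells in log-phase growth exposed to various compound concentrations for 3 days. HCV RNA extracted and quantified by real-time PCR. EC90 is the concentration reducing HCV RNA by 90%.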
(Replicon systems follow genome replication, usually without infectious particles.)

A further test relates to Huh-7. The test can be described thus: Cytotoxic concentration against HCV RNA replication in a subgenomic replicon Huh7 cell line. Conditions: Homo sapiens. Format: functional.

Usually EC90 stands for the concentration needed for an effect of 90%. What is called CC50 is the concentration at which the toxic effect on the cells reaches its halfway point. Low values mean harm at low concentration, high ones better tolerance by the cells. `COCCNc1cc(=O)n2c3c1nnn3C[C@H]1O[C@@H]2[C@H](O)C1O` (single isomer, unassigned) returned a concentration for an effect of 90% (EC90) in the test on Hepatitis C virus of 86.1 µM. Besides, the CC50 in the test on Huh-7 is 97.3 µM.
On the same counts, the results for `CN(C)c1cc(=O)n2c3c1nnn3C[C@H]1O[C@@H]2[C@H](O)C1O` (single isomer, unassigned) are more than 100 µM and more than 100 µM.
On the same counts, the results for `O=c1cc(NCCCO)c2nnn3c2n1[C@@H]1O[C@H](C3)C(O)[C@H]1O` (single isomer, unassigned) are more than 100 µM and more than 100 µM.
In turn, `CCCCNc1cc(=O)n2c3c1nnn3C[C@H]1O[C@@H]2[C@H](O)C1O` (single isomer, unassigned) came in with an EC90 with Hepatitis C virus of more than 100 µM. For the same compound, in the test with Huh-7, the CC50 is more than 100 µM.
On to `O=c1ccc2nnn3c2n1[C@@H]1O[C@H](C3)C(O)[C@H]1O` (single isomer, unassigned), for which it took 79.8 µM to reach the 90% level with Hepatitis C virus (EC90). In the test on Huh-7, the 50% cytotoxic concentration (CC50) is 30.6 µM.
In turn, `CCCNc1cc(=O)n2c3c1nnn3C[C@H]1O[C@@H]2[C@H](O)C1O` (single isomer, unassigned) returned an EC90 with Hepatitis C virus of more than 100 µM. This compound also came in with a CC50 in the test with Huh-7 of more than 100 µM.
With `Cc1cc(=O)n2c3c1nnn3C[C@H]1O[C@@H]2[C@H](O)C1O` (single isomer, unassigned), in the test with Hepatitis C virus, the EC90 is 15.4 µM. Also, the CC50 in the test on Huh-7 is 22.6 µM.
Compound `O=c1cc(NC2CC2)c2nnn3c2n1[C@@H]1O[C@H](C3)C(O)[C@H]1O` (single isomer, unassigned) had a concentration for an effect of 90% (EC90) in the test on Hepatitis C virus of more than 100 µM. The CC50 in the test with Huh-7 is more than 100 µM.
Take `CCNc1cc(=O)n2c3c1nnn3C[C@H]1O[C@@H]2[C@H](O)C1O` (single isomer, unassigned): the EC90 in the test on Hepatitis C virus is more than 100 µM. This compound displayed a CC50 in the test on Huh-7 of more than 100 µM.
As to `O=c1c(Br)cc2nnn3c2n1[C@@H]1O[C@H](C3)C(O)[C@H]1O` (single isomer, unassigned), it took 1.9 µM to reach the 90% level in the test with Hepatitis C virus (EC90). The compound also came in with a CC50 in the test with Huh-7 of 1.5 µM.
On the same counts, the results for `O=c1c(Cl)cc2nnn3c2n1[C@@H]1O[C@H](C3)C(O)[C@H]1O` (single isomer, unassigned) are 2.1 µM and 0.06 µM.
The compound `OC1[C@@H](O)[C@H]2O[C@@H]1Cn1nnc3ccc(=S)n2c31` (single isomer, unassigned) displayed an EC90 in the test on Hepatitis C virus of 10 µM. In the test on Huh-7, this compound yielded a CC50 of 11.9 µM.
On the same counts, the results for `O=c1cc(NCCO)c2nnn3c2n1[C@@H]1O[C@H](C3)C(O)[C@H]1O` (single isomer, unassigned) are more than 100 µM and more than 100 µM.
On the same counts, the results for `Nc1cc(=O)n2c3c1nnn3C[C@H]1O[C@@H]2[C@H](O)C1O` (single isomer, unassigned) are 29.7 µM and 74.2 µM.
In the case of `CNc1cc(=O)n2c3c1nnn3C[C@H]1O[C@@H]2[C@H](O)C1O` (single isomer, unassigned), in the test with Hepatitis C virus, the 90% effect level (EC90) was put at 7.4 µM. In the test on Huh-7, the CC50 is 4.6 µM.
